We go through one compound from ChEMBL document CHEMBL4422684, “Identification of novel lysine demethylase 5-selective inhibitors by inhibitor-based fragment merging strategy” (Bioorg Med Chem, 2019).

The target of test [1] is T1, Lysine-specific demethylase 4A (Homo sapiens, UniProt O75164).
T1 sequence (O75164 whole entry): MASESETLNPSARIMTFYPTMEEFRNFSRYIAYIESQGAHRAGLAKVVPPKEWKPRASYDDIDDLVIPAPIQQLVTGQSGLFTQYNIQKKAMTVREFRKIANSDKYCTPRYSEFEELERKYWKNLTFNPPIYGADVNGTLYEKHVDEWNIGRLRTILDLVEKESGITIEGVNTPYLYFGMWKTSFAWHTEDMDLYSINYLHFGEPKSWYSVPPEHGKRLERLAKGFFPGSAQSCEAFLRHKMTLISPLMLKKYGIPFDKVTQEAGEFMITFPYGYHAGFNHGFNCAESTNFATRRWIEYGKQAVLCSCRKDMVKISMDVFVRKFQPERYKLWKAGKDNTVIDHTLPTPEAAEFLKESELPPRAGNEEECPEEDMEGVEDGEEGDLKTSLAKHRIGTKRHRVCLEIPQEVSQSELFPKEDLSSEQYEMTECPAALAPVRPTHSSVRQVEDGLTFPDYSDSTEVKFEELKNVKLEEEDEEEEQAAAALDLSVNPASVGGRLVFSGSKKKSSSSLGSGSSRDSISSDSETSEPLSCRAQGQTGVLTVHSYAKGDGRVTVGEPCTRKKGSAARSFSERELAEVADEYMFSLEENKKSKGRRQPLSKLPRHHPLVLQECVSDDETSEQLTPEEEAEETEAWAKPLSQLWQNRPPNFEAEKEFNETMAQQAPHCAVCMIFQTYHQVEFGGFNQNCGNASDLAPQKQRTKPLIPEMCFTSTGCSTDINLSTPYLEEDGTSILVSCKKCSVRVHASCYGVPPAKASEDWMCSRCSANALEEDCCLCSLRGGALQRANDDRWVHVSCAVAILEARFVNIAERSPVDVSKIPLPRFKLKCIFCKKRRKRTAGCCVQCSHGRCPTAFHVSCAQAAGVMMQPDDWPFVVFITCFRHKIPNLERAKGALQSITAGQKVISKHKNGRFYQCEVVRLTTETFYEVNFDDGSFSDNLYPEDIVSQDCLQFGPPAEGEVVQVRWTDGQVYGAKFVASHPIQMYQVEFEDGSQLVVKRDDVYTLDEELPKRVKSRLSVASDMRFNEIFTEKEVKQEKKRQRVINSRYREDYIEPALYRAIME
The test can be described thus: Inhibition of human N-terminal His-tagged KDM4A (1 to 350 residues) expressed in Escherichia coli using H3(21-44)-K36(Me3)-GK(Biotin)/2-OG as substrate measured after 1 hr by Alphalisa assay. An outline of the steps:
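AlphaLISA demethylase assay in 50 mM HEPES pH 7.5, 0.1% BSA, 0.01% Tween 20 with DMSO. Enzyme and inhibitor combined, then peptide plus 2-OG (50 µM), Fe(II) (5 µM) and ascorbate (100 µM) in the added mix; 1 h at room temperature with shaking.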
A general note: Bead proximity is the source of the signal in Alpha formats.

The target in test [2] is Lysine-specific demethylase 5A (Homo sapiens, UniProt P29375). The test can be described thus: Potency index, ratio of CPI-455 IC50 to test compound IC50 for human C-terminal FLAG-tagged KDM5A (1 to 1090 residues) expressed in baculovirus infected Sf9 insect cells.
Lysine-specific demethylase 5A, sequence (P29375 whole entry, the tested form may be a part): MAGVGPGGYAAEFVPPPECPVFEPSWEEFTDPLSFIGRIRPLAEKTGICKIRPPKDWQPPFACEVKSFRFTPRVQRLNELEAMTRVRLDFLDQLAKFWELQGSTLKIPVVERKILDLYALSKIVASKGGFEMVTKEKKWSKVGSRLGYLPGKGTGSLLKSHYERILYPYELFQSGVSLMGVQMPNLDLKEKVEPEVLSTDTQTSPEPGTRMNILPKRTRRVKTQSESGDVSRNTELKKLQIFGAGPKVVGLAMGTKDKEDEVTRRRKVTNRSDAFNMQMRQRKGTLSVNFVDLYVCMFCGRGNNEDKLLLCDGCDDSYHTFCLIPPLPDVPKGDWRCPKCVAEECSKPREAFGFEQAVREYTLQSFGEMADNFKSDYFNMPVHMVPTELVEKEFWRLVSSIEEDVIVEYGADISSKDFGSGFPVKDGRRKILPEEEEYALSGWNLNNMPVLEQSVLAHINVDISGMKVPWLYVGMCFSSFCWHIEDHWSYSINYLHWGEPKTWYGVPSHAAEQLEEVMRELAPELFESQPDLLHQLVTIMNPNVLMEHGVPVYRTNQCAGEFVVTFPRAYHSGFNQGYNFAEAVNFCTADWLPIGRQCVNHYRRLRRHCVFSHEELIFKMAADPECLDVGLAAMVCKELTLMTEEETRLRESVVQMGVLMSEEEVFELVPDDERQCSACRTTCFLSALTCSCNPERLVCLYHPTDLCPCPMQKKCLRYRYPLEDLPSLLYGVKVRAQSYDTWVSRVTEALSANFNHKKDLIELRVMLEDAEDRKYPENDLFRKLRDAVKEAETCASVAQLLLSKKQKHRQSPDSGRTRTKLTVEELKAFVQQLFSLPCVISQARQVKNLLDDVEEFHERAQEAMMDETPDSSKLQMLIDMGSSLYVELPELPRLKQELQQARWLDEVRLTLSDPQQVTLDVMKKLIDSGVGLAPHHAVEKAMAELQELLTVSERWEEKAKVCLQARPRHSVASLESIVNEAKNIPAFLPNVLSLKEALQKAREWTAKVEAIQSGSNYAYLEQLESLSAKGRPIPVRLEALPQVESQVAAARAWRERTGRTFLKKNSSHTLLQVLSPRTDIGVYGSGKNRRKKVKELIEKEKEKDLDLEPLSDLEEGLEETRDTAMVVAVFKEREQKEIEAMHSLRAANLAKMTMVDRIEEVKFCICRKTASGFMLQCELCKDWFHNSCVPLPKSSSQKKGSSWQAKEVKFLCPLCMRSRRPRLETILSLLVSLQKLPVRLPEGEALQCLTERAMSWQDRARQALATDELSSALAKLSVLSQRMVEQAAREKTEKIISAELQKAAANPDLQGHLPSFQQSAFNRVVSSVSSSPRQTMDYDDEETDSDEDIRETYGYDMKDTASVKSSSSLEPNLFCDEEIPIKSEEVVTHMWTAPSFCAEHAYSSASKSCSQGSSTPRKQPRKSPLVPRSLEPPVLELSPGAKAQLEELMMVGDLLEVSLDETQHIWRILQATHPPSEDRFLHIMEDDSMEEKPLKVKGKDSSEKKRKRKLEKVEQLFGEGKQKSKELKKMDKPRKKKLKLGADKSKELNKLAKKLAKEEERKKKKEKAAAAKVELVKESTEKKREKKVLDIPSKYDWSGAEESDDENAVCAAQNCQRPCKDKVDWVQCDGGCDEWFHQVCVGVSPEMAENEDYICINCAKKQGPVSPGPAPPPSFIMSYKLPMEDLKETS

Usually IC50 stands for the midpoint of a concentration-inhibition curve. The low end stands for inhibition by little substance, the high end for a need for much substance. The compound `CCCCCCN(C)Cc1ccc(-c2[nH]c3c(C#N)cnn3c(=O)c2C(C)C)cc1` came in with an IC50 in test [1] of 25 µM. Moreover, in test [2], the Ratio IC50 turned out to be 22.
